The record followed here is PubChem BioAssay AID561 (The Scripps Research Institute Molecular Screening Center, 2006).

Each structure is given as a SMILES string. Among all 65,000 compounds or so, about 280 (0.43%) were called active. The sample as a whole holds a higher share of actives than the screen did. Values without a mark were called inactive.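 The calls were made as follows: active = inhibition above the mean of all tested compounds plus 3 SD (cut at about 52% in these data); inactive = the rest.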

A word on the inhibition: it is the relative decrease from the control value, in per cent.

Chain of Nuclear receptor ROR-alpha (Homo sapiens) (P35398 whole entry, looked up, the tested form may be a part): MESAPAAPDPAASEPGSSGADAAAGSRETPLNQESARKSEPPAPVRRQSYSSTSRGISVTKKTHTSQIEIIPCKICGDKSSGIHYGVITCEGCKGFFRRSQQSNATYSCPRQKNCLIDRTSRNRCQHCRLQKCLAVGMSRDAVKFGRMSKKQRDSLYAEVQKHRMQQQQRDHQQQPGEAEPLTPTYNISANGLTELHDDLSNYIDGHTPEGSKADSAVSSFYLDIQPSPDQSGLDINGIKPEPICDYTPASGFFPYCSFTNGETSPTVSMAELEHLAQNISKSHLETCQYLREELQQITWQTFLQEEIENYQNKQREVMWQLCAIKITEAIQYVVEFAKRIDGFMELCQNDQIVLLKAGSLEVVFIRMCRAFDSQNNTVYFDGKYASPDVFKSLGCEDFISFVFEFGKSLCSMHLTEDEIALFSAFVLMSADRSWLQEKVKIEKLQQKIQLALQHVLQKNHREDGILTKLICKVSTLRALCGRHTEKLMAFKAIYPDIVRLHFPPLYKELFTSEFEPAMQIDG

The target of this assay is Nuclear receptor ROR-alpha (Homo sapiens) (UniProt P35398). The assay is described as follows: inhibitors of orphan receptor RORA, primary screen, cell-based, luminescence (AID 561). The note with it: CHO-K1 Gal4-RORA LBD luciferase reporter, at 10 µM, active compounds read high. In outline:
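System: transiently transfected CHO-K1 cells, Gal4-DBD/human RORA-LBD fusion plus 5xGal4-luciferase reporter. Doses: one dose of 10 µM final. Timing: 20 h compound treatment, 37 °C. Measured by: luminescence. Evaluation: % inhibition of basal luciferase versus +RORA/-RORA DMSO controls. Benchmarks: mock-transfected cells as 100%, +RORA DMSO cells as 0%. Replicates: single test per compound.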
In general terms: A reporter such as luciferase makes a cellular process visible.
With `COc1ccc(OC)c(NC(=O)Cn2c(=O)oc3ccccc32)c1`, the inhibition was -7.4%.

On to `COc1cc(C(=O)Nc2oc(-c3ccccc3)c(-c3ccccc3)c2C#N)cc(OC)c1OC`, for which the inhibition is -14.1%.

For `CCCOC(=O)c1[nH]c2c(c1C)C(=O)CC(c1cc(OC)c(OC)c(OC)c1)C2` (centres undefined), the inhibition is 61.1% (active).

In the case of `CCCc1[nH]nc2c1C(c1ccc(OC)c(Cn3nc(C)c(Br)c3C)c1)C(C#N)=C(N)O2` (centres undefined), the inhibition was 27.5%.

Regarding `CC[C@]1(O)CC2CN(CCc3c([nH]c4ccccc34)[C@@](C(=O)OC)(c3cc4c(cc3OC)N(C=O)[C@H]3[C@@](O)(C(=O)OC)[C@H](OC(C)=O)[C@]5(CC)C=CCN6CC[C@]43[C@@H]65)C2)C1` (some centres undefined), the inhibition is 54% (active).

As for `Cc1cc(C)nc(N2CCN(c3ncnc4c3oc3ccccc34)CC2)n1`, the inhibition is 7.6%.

On to `O=C(NCc1ccccn1)c1c(O)c2c([nH]c1=O)CCCC2`, for which the inhibition is 9.5%.

On to `CC1(C)NC(=O)N(CCOc2cccc(Oc3ccccc3)c2)C1=O`, for which the inhibition is -0.4%.

Consider `CCC1(C)Cc2c(sc3nc4n(c(=O)c23)CCCS4)CO1` (centres undefined), for which the inhibition was -15.7%.

Turning to `OCCCNC(c1ccccc1)c1ccc(O)cc1` (centres undefined), the inhibition is 24.8%.

For `COc1ccc(-n2ncc3c(N4CCCc5ccccc54)ncnc32)cc1`, the inhibition was -50.2%.

On to `COc1ccc(-c2nc(-c3ccccc3)no2)c(OC)c1`, for which the inhibition is 78.4% (active).

As to `COc1ccc(C(=O)Nc2ccc3c(c2)OCO3)cc1OC`, the inhibition was -69.8%.

For `O=C1c2oc3ccccc3c(=O)c2C(c2cccc(O)c2)N1c1ccccn1` (centres undefined), the inhibition was -9.5%.

In the case of `c1coc(CNc2ncnc3ccccc23)c1`, the inhibition was 66.3% (active).

Regarding `Cc1nc2nc(COc3ccccc3)[nH]n2c(=O)c1C`, the inhibition was -0.2%.

For the compound `COc1ccc(N2CCN(C(=O)CSc3nc4cc(OC)c(OC)cc4cc3C#N)CC2)cc1`, the inhibition was 8.5%.

In the case of `O=C(NCc1ccccc1)C1C(=O)N(Cc2ccccc2)C(=O)C1C1(O)CCCC1` (centres undefined), the inhibition is 13%.

With `O=C(Nc1cccc(-c2nnc(-c3ccccc3)o2)c1)C1CCCO1` (centres undefined), the inhibition is -61.1%.

In the case of `CCOc1ccccc1NC(=O)CCN1CCN(S(=O)(=O)c2ccc(OC)cc2)CC1`, the inhibition was 0.6%.

Take `Cc1ccc(Cc2nc(-c3cccc(C)c3)no2)cc1`: the inhibition is -51.5%.

Regarding `Cc1cc(C)nc(NC(=O)Nc2ccccc2C(F)(F)F)n1`, the inhibition was -29%.

For `COc1ccc(N=Cc2c(O)[nH]c3ccccc23)cc1OC`, the inhibition is -55.7%.

With `COC(=O)CCSc1nccn1Cc1ccccc1`, the inhibition is 7.6%.

On to `CC(C)C[C@H](NC(=O)Nc1cccc(C(F)(F)F)c1)C(=O)O`, for which the inhibition is 11.1%.

`Cc1cccc(OCc2nnc(SCc3nc4cc(C(F)(F)F)ccc4c(=O)[nH]3)o2)c1`: the inhibition is 16.5%.

Consider `O=C(Cc1c(F)cccc1Cl)N1CCN(C(=O)c2ccco2)CC1`, for which the inhibition was 14.5%.

As to `CCOC(=O)Cc1c(C)nc2c(C#N)c(C)nn2c1C`, the inhibition is -2.8%.

For `C=CCOc1nc2c(c(=O)n(C)c(=O)n2C)n1Cc1ccc(Cl)cc1Cl`, the inhibition was 63.5% (active).

Take `CC(=O)Oc1ccc(C(=O)Nc2nccs2)cc1`: the inhibition is -61%.

In the case of `Cc1ccc(Oc2nc3ccccc3n3c(C)nnc23)cc1`, the inhibition is -9.5%.

As to `Cc1ccccc1OCC(=O)Nc1ccc(N2CCN(C(=O)C(C)C)CC2)c(Cl)c1`, the inhibition is 52% (active).

With `CC[C@H]1CN2CCc3cc(OC)c(OC)cc3[C@@H]2C[C@@H]1C[C@H]1NCCc2cc(OC)c(OC)cc21`, the inhibition was 95.3% (active).

For `CNC(=O)CN1C(=O)c2ccccc2S1(=O)=O`, the inhibition is -15%.

For the compound `Oc1ccc(Cl)cc1/C=N/c1nc2ccccc2[nH]1`, the inhibition was -51.7%.

Take `CC(=O)c1ccc(NC(=O)N[C@@H](Cc2ccccc2)C(=O)O)cc1`: the inhibition was 16.7%.

With `Cc1ccc(Cn2nnc3c(=O)n(CC(=O)N4CCCCC4)cnc32)cc1`, the inhibition was 19.7%.

On to `Cn1c(SCc2c(F)cccc2Cl)nnc1-c1cnccn1`, for which the inhibition was -62.8%.

As to `c1ccc(-n2ncc3c2ncn2c(CSc4nc5ccccc5s4)nnc32)cc1`, the inhibition was 25%.

On to `COc1ccc(Nc2oc(-c3ccccc3Cl)nc2C#N)cc1`, for which the inhibition was -98.6%.

As to `CCOC(=O)/C=c1\s/c(=C\c2ccccc2OC)c(=O)n1CC(=O)N1CCOCC1`, the inhibition was 3.7%.

With `O=C(CC1OC(=O)c2ccccc21)NC1CCCCC1` (centres undefined), the inhibition was 7.6%.

As for `Cc1cccc2nc(CNc3ccc(F)cc3)cn12`, the inhibition was -1%.

Regarding `O=c1c2cc3c(=O)n(CC4CCCO4)c(=O)c3cc2c(=O)n1CC1CCCO1` (centres undefined), the inhibition was 5.9%.

As for `COc1ccccc1CNC(=O)C1CCN(c2nc3ccccc3o2)CC1`, the inhibition is 14%.

Take `CC(C)n1c(SCC(=O)Nc2ccccc2N2CCCCC2)nc2c1c(=O)n(C)c(=O)n2C`: the inhibition was 18.7%.

Turning to `CN1CCCC(OC(=O)COc2ccc(Br)cc2)C1` (centres undefined), the inhibition is -27%.

Turning to `COc1ccc(-c2nn(-c3ccccc3)cc2C(=O)Nc2nc(CC(C)=O)ns2)cc1`, the inhibition was -0.5%.

In the case of `COc1ccccc1C1/C(=C(/O)c2ccc(C)cc2)C(=O)C(=O)N1Cc1ccco1` (centres undefined), the inhibition was -17.5%.

On to `COc1cc(OC)c(C(=O)Nc2ccc(N(C)C)cc2)cc1OC`, for which the inhibition is -58.1%.

As to `CCOC(=O)c1ccc(NC(=O)Cn2nnc(-c3ccc(C)cc3)n2)cc1`, the inhibition was -41.7%.

Regarding `O=C(C1CCN(c2nnc(-n3cccc3)s2)CC1)N1CCc2ccccc2C1`, the inhibition is 8.1%.

For `Cn1c(=O)c2c(nc(N3CCCCCC3)n2CC(O)COc2ccc(Cl)cc2)n(C)c1=O` (centres undefined), the inhibition is -1%.

Take `COc1ccc(-c2noc(-c3cccc(OC)c3OC)n2)cc1OC`: the inhibition is -89.8%.

For `CC1CN(C(=O)CN2C(=O)NC(C)(c3ccccc3)C2=O)CC(C)O1` (centres undefined), the inhibition is 11.6%.

`COc1ccccc1-c1cc(C(=O)N2CCCCC2)no1`: the inhibition was -56.5%.

As to `CCSc1nc(C)nc2c1oc1ccccc12`, the inhibition was -1%.

In the case of `Cc1cc(Cl)c(S(=O)(=O)Nc2ccc3c(c2)OCCO3)cc1OCC(N)=O`, the inhibition is 22.5%.

For the compound `COc1ccccc1NC(=O)c1ccc(C)s1`, the inhibition is -48.9%.

Turning to `C=CCn1c(C(C)NC(=O)CC)nc2ccccc21` (centres undefined), the inhibition was -12.3%.

Regarding `Cn1nnc2cc(C(=O)NCCC3=CCCCC3)ccc21`, the inhibition was -18%.

With `CCCN(CCC)CCNC(=O)c1cc2c(C)nc3ccccc3c2o1`, the inhibition was -1.5%.

Take `COCCCN(C(=O)Cn1ncc2c(=O)oc3ccc(C)cc3c21)C(C)c1ccncc1` (centres undefined): the inhibition was -5.6%.

Consider `O=C(CCC(=O)c1cccs1)NCc1ccccc1`, for which the inhibition is 2.2%.

For the compound `Cn1c(=O)c(C(=O)Nc2ncccn2)c(O)c2ccccc21`, the inhibition was -61%.

With `O=C(Nc1ccc2c(c1)OCO2)C1CC(c2c(F)cccc2Cl)=NO1` (centres undefined), the inhibition was -2.1%.

As to `Cn1c(SCC(=O)Nc2cccc(O)c2)nnc1-c1ccc(S(=O)(=O)N2CCOCC2)cc1`, the inhibition was -31.5%.

Take `Fc1ccc2[nH]c3c(N4CCSCC4)ncnc3c2c1`: the inhibition was 80.8% (active).

Take `CCC(=O)NC(=Nc1nc2ccccc2s1)NC(=O)CC`: the inhibition is -48.7%.

With `COC(=O)c1sc(NC(=O)c2csc3c2CCCC3)nc1C`, the inhibition was -33.7%.

Regarding `CCOc1cc(C(=O)N2CCc3cc(OC)c(OC)cc3C2)ccc1OC(F)F`, the inhibition was 57.3% (active).

Take `CN(C)c1nc(N)nc(CSc2nnnn2-c2cccc3ccccc23)n1`: the inhibition was 53.2% (active).

Turning to `COc1ccc(C(=O)CSc2nnc(COc3ccccc3)n2Cc2ccco2)cc1`, the inhibition was -7.7%.

`CC(C)(C)NC(=O)Cn1nnc(-c2ccccc2Cl)n1`: the inhibition was -65.9%.

With `O=C(C1CCC1)N1CCc2cc(S(=O)(=O)NCc3cccnc3)ccc21`, the inhibition is -16.5%.

With `O=C1c2ccccc2C(=O)N1c1ccccc1S(=O)C(F)(F)F` (centres undefined), the inhibition was -6.1%.

For the compound `Fc1ccc2[nH]c3c(N4CCN(Cc5ccc6c(c5)OCO6)CC4)ncnc3c2c1`, the inhibition is 86.3% (active).

`O=c1cc(-c2ccccc2)nc(N2CCCCC2)[nH]1`: the inhibition is -0.2%.

On to `Cc1ccc2nc(NC(=O)C3CCN(S(=O)(=O)c4ccc5c(c4)oc(=O)n5C)CC3)sc2c1`, for which the inhibition is -2.8%.

`C#CCNc1nc(C(C)C)nc2c1nnn2Cc1ccccc1F`: the inhibition is -1.9%.

For `O=C(Cn1c(-c2cncs2)nc2ccccc21)NC1CCCC1`, the inhibition was 19.7%.

On to `COc1cc(-n2c(C)nc3cc(C(=O)NCc4ccco4)ccc32)cc(OC)c1OC`, for which the inhibition was -5.4%.

As for `CCCCc1nc2ccccc2c(NC(=O)CN2CCN(C)CC2)c1CCC`, the inhibition is -1.9%.

For `CN(c1ccc(C(=O)NCCC2=CCCCC2)cc1)S(C)(=O)=O`, the inhibition was -63%.

Turning to `O=C(O)CC(c1ccccc1)n1cnnn1` (centres undefined), the inhibition is 15.8%.

Regarding `COCCCNC(=O)C1CC(=O)N(c2ccc(C)cc2)C1` (centres undefined), the inhibition is -6.1%.

Consider `Cc1ccc(S(=O)(=O)Nc2ccc3ncccc3c2)cc1`, for which the inhibition is 56.7% (active).

Take `c1ccc2c(c1)OCC(CNc1ncnc3nc[nH]c13)O2` (centres undefined): the inhibition was -20.2%.

For the compound `CC(=O)NC(Cc1ccc(F)cc1)C(=O)O` (centres undefined), the inhibition was 4.4%.

Turning to `Cc1ccc(-n2ncc3c2ncn2nc(-c4ccco4)nc32)c(C)c1`, the inhibition is -10.8%.

As for `Cc1ccc(NC(=O)c2nc[nH]c2C(=O)N2CCCCC2)c(C(=O)c2ccccc2)c1`, the inhibition is 24.7%.

Consider `Cc1cc(C(=O)OCC(=O)NCc2ccco2)c(C)n1-c1ccccc1`, for which the inhibition was -61.4%.

Regarding `Nc1ccc(-c2nnc(-c3ccc(-c4ccccc4)cc3)o2)cc1`, the inhibition is -60.7%.

As for `CCNS(=O)(=O)c1ccc(NC(=O)Nc2cccc(OC)c2)cc1`, the inhibition was 10%.

`O=C(Nc1cccnc1)c1noc2c1CCCCC2`: the inhibition was 19.3%.

As to `COc1ccc(OCc2cccc(C(=O)N3CCCC3)c2)cc1`, the inhibition is -8.9%.

Consider `c1ccc(Nc2nc(-c3ccncc3)cs2)nc1`, for which the inhibition is -50.9%.

Regarding `CC(=O)Nc1ccc(-c2cn3cccnc3n2)cc1`, the inhibition is -27%.

Turning to `CC1CN(c2cc(=O)n(-c3cccc(Br)c3)c(=O)[nH]2)CC(C)O1` (centres undefined), the inhibition is 29.5%.
